Compound activity: PubChem, several laboratories
A selection: hits, their analogues and other compounds. The true share with any hit is near 2.3%.
NS3 helicase inh – inhibitors of HCV NS3 helicase, primary screen, biochemical, Cy5 molecular beacon fluorescence | Hepatitis C virus NS3 helicase | NS3 helicase DNA unwinding | inhibition, % at 10.9 µM | actives 0.56% (n = 290,000);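 active means inhibition above the mean of all tested compounds plus 3 SD, set per campaign, cut at about 35% in these data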
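System: Hepatitis C virus NS3 helicase domain fragment enzyme | Reagent: Annealed dual-labelled DNA beacon duplex, ATP-started | Compound dosing: 10.9 µM single point, 0.8% DMSO | Incubation: 1 h reaction at 25 °C, ATP-initiated | Technique: Cy5 fluorescence | Evaluation: Percent inhibition from t60/t0 fluorescence ratio | Benchmarks: Low DMSO, high thioflavine S at 110 µM | Replication: Singlicate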
HCV core dimer – inhibitors of HCV core protein dimerization, primary screen, biochemical, TR-FRET, high-throughput; TR-FRET GST/Flag-core106 dimerization, 1536-well; inhibition, % at 5 µM; actives 0.33% (n = 300,000);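 active means inhibition above the mean of all tested compounds plus 3 SD, set per screening campaign, cut at about 45% in these data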
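Assay system: Tagged HCV core106 pair (GST and Flag) | Buffer or medium: KF-containing HEPES buffer, pH 7.45, DTT, CHAPS, BSA | Also added: Eu donor and XL665 acceptor anti-tag antibodies | Dosing: One concentration, 5 µM, in 0.5% DMSO | Timing: 4 h at 22.5 °C | Technique: TR-FRET 671 and 617 nm emission | Repeats: Singlicate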
ZTA counter – counter-screen for EBNA-1 inhibitors: inhibitors of Epstein-Barr virus ZTA; P03206; ZTA-DNA binding, fluorescence polarization; inhibition, % at 11 µM; actives 0.15% (n = 320,000); AID 2234; in the data active means inhibition above about 33%
Target sequence (P03206 whole entry, looked up): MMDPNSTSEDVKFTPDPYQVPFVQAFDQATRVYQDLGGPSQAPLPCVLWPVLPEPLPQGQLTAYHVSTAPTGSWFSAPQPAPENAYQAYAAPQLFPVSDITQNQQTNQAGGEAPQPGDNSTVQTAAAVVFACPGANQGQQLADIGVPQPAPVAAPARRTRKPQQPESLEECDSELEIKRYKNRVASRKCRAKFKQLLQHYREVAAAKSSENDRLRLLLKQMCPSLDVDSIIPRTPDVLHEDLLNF
EBNA-1 inh – EBNA-1 DNA-binding inhibitors, primary screen, biochemical, fluorescence polarization; actives 0.34% (n = 300,000); inhibition, % at 14.8 µM; AID 1950, 2009; in the data active means inhibition above about 28%
GPR7 antagonist – GPR7 receptor antagonists, primary screen, cell-based, fluorescence, single concentration | Neuropeptides B/W receptor type 1 (Homo sapiens), P48145 | GPR7-expressing cells, fluorescence antagonist assay | inhibition, % at 4.4 µM | actives 1.1% (n = 290,000); in the data active means inhibition above about 16%, passing the limit was not always enough;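 further: cells stimulated with the agonist NPW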
EBV gp42 inh – Epstein-Barr virus gp42 inhibitors, primary screen, biochemical, uHTS, fluorescence polarization; Glycoprotein 42 (Epstein-Barr virus (strain AG876)), Q1HVG2; Fluorescence polarization binding assay, mP read-out; inhibition, % (tested at 21.74 µM); actives 0.42% (n = 220,000); in the data active means inhibition above about 50%
Target sequence (Q1HVG2 whole entry, looked up): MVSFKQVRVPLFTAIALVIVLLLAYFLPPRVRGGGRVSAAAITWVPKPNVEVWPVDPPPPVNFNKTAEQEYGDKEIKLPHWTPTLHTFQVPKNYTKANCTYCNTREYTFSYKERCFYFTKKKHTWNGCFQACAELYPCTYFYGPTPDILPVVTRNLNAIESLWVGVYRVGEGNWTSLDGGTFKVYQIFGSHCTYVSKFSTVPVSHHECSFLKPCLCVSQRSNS
GPR7 antag conf – GPR7 receptor antagonists, confirmation, cell-based, fluorescence, single concentration; inhibition, % at 4.4 µM; GPR7-expressing cells, calcium fluorescence antagonist mode; shares compounds with GPR7 antagonist; actives 52% (n = 2,400); in the data active means inhibition above about 24%;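 further: stimulated with the GPR7 agonist NPW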
MCHR1 antag – MCHR1 antagonists in cells, counter-screen for GPR7 antagonist project, cell-based, fluorescence, human. shares compounds with GPR7 antagonist. MCHR1-expressing cells, fluorescence antagonist assay. inhibition, % at 4.4 µM. actives 62% (n = 2,400). AID 2148, 2009; in the data active means inhibition above about 22%
Hits are given with their value; i = inactive; nt = no result given.

SMILES | NS3 helicase inh | HCV core dimer | ZTA counter | EBNA-1 inh | GPR7 antagonist | EBV gp42 inh | GPR7 antag conf | MCHR1 antag
CCOc1ccc(N(C)S(=O)(=O)c2cc(-c3cc(C)no3)ccc2C)cc1 | i | i | i | i | 32 | nt | i | 74
O=C(CNC(=O)c1ccco1)OCc1c(F)cccc1Cl | i | i | i | i | 25 | i | i | i
O=C(NCc1ccncc1)Nc1ccc(F)cc1 | i | i | i | i | 31.2 | i | i | i
COc1ccc(-n2c(SCCC#N)nnc2-c2cc(Cl)ccc2OC)cc1Cl | i | i | i | i | 24.4 | i | 40.1 | 45.9
C1=CCC(CN2CCN(C3CCCCCC3)CC2)CC1 (centres undefined) | i | i | i | i | 30 | i | i | 38
O=C(Nc1ccnn1C1CCN(Cc2ccc(CO)o2)CC1)c1ccccc1 | i | i | i | i | 29 | nt | i | i
CCOC(=O)c1csc(NC(=O)CC2CCCC2)n1 | i | i | i | i | i | i | nt | nt
CC(OC(=O)c1ccc(NC(=O)CC#N)cc1)C(=O)Nc1nc(-c2ccccc2)cs1 (centres undefined) | nt | i | i | i | nt | nt | nt | nt
CSCC[C@H](NC(=O)N1C[C@H]2C[C@@H](C1)c1cccc(=O)n1C2)C(=O)Nc1ccc(NC(C)=O)cc1 | i | i | i | i | i | nt | nt | nt
CCOC(=O)c1ccc(NC(=O)c2cccc(S(=O)(=O)N3CCOCC3)c2)cc1 | i | i | i | i | 23.8 | i | i | 74.8
Brc1cc2c(cc1/C=N/Nc1nc(N3CCCCC3)nc(N3CCCCC3)n1)OCO2 | i | nt | nt | nt | 25 | i | i | i
Cc1cccc(C(=O)N2CCCC(N3CCN(Cc4ccc5c(c4)OCO5)CC3)C2)n1 (centres undefined) | i | i | i | i | 27 | nt | i | i
COc1ccc(C2C=C(c3ccccc3)Nc3ncnn32)cc1 (centres undefined) | i | i | i | i | i | i | nt | nt
COc1ccc([N+](=O)[O-])cc1C(=O)NCCOc1ccc(Cl)cc1 | i | i | i | i | 48 | nt | 42 | 47
COc1ccc(Cl)cc1N(CC(=O)NC1CC2CCC1C2)S(=O)(=O)c1ccccc1 (centres undefined) | i | i | i | i | 33 | nt | 37 | 62
CS(=O)(=O)N1CCc2cc(C(=O)Nc3ccccc3Cl)ccc21 | i | i | i | i | i | nt | nt | nt
CC(C)Cc1ccc(C(C)C(=O)Nc2nccs2)cc1 (centres undefined) | i | i | i | i | 63 | i | 78 | 78
COc1cc(/C=C2\N=C(c3ccccc3)OC2=O)ccc1OC(C)=O | i | i | i | i | 25 | nt | i | i
c1ccc(CCCCN2C(Nc3ccccc3)=NC[C@@H]2Cc2ccccc2)cc1 | nt | i | i | i | nt | nt | nt | nt
CC(=O)Nc1ccc(NC(=O)C2CCCN(S(=O)(=O)c3ccc(-n4cnnn4)cc3)C2)cc1 (centres undefined) | i | i | i | i | i | nt | nt | nt
Cc1cc(/C=N/NC(=O)CC#N)c(C)n1-c1ccc([N+](=O)[O-])cc1 | i | i | i | i | i | i | nt | nt
CCCC[N+](CC#CCO)(CC#Cc1ccccc1)CCCC | i | i | i | i | 25.2 | i | 25.4 | 25.8
Cc1ccc(O)c(NC(=S)NC(=O)Cc2ccc(Cl)cc2)c1 | i | i | i | i | 99.0 | nt | 99.5 | 106.5
CC(NC(=O)CCCCCCN1C(=O)c2ccccc2C1=O)c1ccc2c(c1)CCCC2 (centres undefined) | i | i | i | i | i | i | nt | nt
Cn1c(=O)[nH]c(=O)c2c1nc([N+](=O)[O-])n2Cc1ccccc1 | i | i | i | i | i | i | nt | nt
CCc1cc2cc(C(=O)N3CCN(Cc4ccccc4)CC3)sc2s1 | i | i | i | i | 28 | i | i | 45
CC1CN/C(=C\C(=O)c2ccc(Cl)cc2)C(=O)N1 (centres undefined) | i | i | i | i | i | i | nt | nt
